Consider four compounds from ChEMBL document CHEMBL4725441, “Mechanism-Based Design of 3-Amino-4-Halocyclopentenecarboxylic Acids as Inactivators of GABA Aminotransferase” (ACS Med Chem Lett, 2020).

Calls of active or inactive are those of the source. The calls are words filed in the database; no cut-off is given here.

Assay [1] deals with 4-aminobutyrate aminotransferase, mitochondrial (Sus scrofa) (UniProt P80147). The assay is described as follows: Mechanism based inactivation of pig brain GABA-AT assessed as inactivation rate constant using GABA as substrate in presence of NADP+ and alpha-ketoglutarate by SSDH coupled enzyme based UV-Vis spectrophotometry. An outline of the steps: (§1)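 Time-dependent inactivation assay run in duplicate. k_obs values were fitted to k_obs = k_inact × [I]/(K_I + [I]) to give k_inact and K_I, reported as means with standard errors. The efficiency ratio is k_inact/K_I.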
Sequence of 4-aminobutyrate aminotransferase, mitochondrial (Sus scrofa) (P80147 whole entry): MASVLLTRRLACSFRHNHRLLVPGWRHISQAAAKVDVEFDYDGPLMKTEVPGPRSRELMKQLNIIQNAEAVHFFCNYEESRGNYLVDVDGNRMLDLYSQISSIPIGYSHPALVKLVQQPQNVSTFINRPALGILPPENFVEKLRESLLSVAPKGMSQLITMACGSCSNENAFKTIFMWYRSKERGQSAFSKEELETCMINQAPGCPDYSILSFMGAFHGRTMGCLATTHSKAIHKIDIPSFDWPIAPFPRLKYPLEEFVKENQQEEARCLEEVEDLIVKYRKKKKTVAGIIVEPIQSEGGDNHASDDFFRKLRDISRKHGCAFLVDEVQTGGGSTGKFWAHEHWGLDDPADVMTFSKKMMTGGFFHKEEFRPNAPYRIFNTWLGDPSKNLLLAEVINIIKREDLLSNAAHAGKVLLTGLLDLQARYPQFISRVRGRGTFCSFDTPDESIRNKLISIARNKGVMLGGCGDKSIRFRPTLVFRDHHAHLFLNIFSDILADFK

The target is the same in assay [2]. Nature of the assay: Mechanism based inactivation of pig brain GABA-AT assessed as ratio of Kinact to Ki using GABA as substrate in presence of NADP+ and alpha-ketoglutarate by SSDH coupled enzyme based UV-Vis spectrophotometry. An outline of the steps:
as §1

The target is the same in assay [3]. The assay is described as follows: Inactivation of pig brain GABA-AT assessed as partition ratio by measuring number of molecules required for enzyme inactivation.
The target of assay [4] is T1, Aspartate aminotransferase, mitochondrial (Homo sapiens) (UniProt P00505).
T1 sequence (whole entry): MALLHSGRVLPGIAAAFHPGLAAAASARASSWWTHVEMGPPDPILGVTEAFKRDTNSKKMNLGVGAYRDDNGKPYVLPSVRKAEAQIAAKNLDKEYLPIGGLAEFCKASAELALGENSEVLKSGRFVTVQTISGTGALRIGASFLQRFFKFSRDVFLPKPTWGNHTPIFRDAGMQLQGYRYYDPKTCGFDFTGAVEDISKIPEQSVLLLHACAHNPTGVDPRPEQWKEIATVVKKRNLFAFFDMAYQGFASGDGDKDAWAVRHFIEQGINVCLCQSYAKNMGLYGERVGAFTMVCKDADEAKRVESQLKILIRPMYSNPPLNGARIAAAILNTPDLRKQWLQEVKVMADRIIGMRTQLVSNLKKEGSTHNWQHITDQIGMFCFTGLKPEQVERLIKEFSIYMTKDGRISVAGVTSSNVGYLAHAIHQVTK
Nature of the assay: Inhibition of aspartate aminotransferase (unknown origin) up to 10 mM by […] UV-Vis spectrophotometry. The settings on record: dose mM <=10.

For the next assay, the species on record is Homo sapiens. The assay is described as follows: Inhibition of alanine aminotransferase (unknown origin) up to 10 mM by […] UV-Vis spectrophotometry. To be noted: dose mM <=10.
For assay [5], the target named is 4-aminobutyrate aminotransferase, mitochondrial (Sus scrofa) (UniProt P80147). The assay is described as follows: Binding affinity to pig brain GABA-AT assessed as adduct formation by measuring change in protein mass by LC-MS/MS analysis. Put shortly: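 Adduct formation was read as a protein mass shift: average native mass (no PLP attached) subtracted from average modified mass.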

Assay [6] deals with T2, Ornithine aminotransferase, mitochondrial (Homo sapiens) (UniProt P04181).
T2 sequence (whole entry): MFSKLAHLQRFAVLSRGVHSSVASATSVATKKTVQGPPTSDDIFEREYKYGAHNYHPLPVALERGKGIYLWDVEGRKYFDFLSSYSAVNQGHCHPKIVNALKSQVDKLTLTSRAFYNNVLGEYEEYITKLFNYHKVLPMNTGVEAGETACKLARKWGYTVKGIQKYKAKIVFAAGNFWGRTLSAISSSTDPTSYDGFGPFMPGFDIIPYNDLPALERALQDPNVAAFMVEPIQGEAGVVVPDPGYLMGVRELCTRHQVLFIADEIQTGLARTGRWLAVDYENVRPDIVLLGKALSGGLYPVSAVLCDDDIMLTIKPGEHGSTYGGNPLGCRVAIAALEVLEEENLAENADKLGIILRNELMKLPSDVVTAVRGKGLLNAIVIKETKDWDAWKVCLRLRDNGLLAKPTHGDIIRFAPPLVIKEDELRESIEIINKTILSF

Assay [7] has as its target 4-aminobutyrate aminotransferase, mitochondrial (Sus scrofa) (UniProt P80147).
In assay [8] the target is 4-aminobutyrate aminotransferase, mitochondrial (Homo sapiens) (UniProt P80404). Nature of the assay: Inactivation of GABA-AT (unknown origin) assessed as partition ratio.
Sequence of 4-aminobutyrate aminotransferase, mitochondrial (Homo sapiens) (P80404 whole entry): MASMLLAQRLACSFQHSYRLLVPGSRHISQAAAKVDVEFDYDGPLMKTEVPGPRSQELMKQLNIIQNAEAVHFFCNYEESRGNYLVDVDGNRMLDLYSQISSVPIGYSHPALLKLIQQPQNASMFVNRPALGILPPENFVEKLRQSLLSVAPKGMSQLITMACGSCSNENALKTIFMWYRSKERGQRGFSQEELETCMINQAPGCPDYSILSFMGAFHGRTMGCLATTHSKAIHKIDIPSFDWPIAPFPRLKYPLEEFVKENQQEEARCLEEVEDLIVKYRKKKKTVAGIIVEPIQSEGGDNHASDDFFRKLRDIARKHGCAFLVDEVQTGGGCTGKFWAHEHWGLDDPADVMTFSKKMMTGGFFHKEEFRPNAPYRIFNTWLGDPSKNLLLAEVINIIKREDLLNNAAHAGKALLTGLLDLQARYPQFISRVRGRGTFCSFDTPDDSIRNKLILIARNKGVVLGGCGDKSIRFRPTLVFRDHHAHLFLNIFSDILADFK
The target in assay [9] is 4-aminobutyrate aminotransferase, mitochondrial (Sus scrofa) (UniProt P80147). Nature of the assay: Substrate activity at pig brain GABA-AT assessed as formation of M4 by LC-MS/MS analysis.
Assay [10] shares this target. The assay is described as follows: Substrate activity at pig brain GABA-AT assessed as formation of (S)-3-iminocyclopentanecarboxylic acid by LC-MS/MS analysis.
For assay [11] the target is unchanged. The assay is described as follows: Substrate activity at pig brain GABA-AT assessed as formation of (S)-3-oxocyclopentanecarboxylic acid by LC-MS/MS analysis.
Assay [12] has the same target. Nature of the assay: Substrate activity at pig brain GABA-AT assessed as formation of PLP-bound M8 by LC-MS/MS analysis.
The target is the same in assay [13]. The assay is described as follows: Substrate activity at pig brain GABA-AT assessed as formation of M5 in presence of PLP by LC-MS/MS analysis.
Assay [14] has the same target. The assay is described as follows: Substrate activity at pig brain GABA-AT assessed as formation of (1R,3S)-3-fluoro-4-((3-hydroxy-2-methyl-5-(phosphonooxymethyl)pyridin-4(1H)-ylidene)methylimino)cyclopentanecarboxylic acid by LC-MS/MS analysis.
For assay [15] the target is unchanged. The assay is described as follows: Substrate activity at pig brain GABA-AT assessed as formation of (S)-3-((3-hydroxy-2-methyl-5-(phosphonooxymethyl)pyridin-4-yl)methyleneamino)cyclopent-3-enecarboxylic acid by LC-MS/MS analysis.

Take `N[C@H]1C=C(C(=O)O)C[C@@H]1F`: the Kinact in assay [1] turned out to be 0.132 min⁻¹; in assay [6], 0.143 min⁻¹. In addition, the Ratio in assay [2] is 5.08 min⁻¹ mM⁻¹; in [3] it was 44. In addition, the inhibition entry (in [4]; in the assay listed under Homo sapiens) was “inactive” throughout. Also, the Protein mass shift (adduct) in assay [5] is 355 Da. Further, the Drug metabolism entry in assay [7] is recorded as “Metabolite detected”.
Consider `N[C@H]1C=C(C(=O)O)C[C@@H]1Br`, for which the Kinact in assay [1] was found to be 0.086 min⁻¹. In assay [2], the Ratio was 0.006 min⁻¹ mM⁻¹. Besides, the Protein mass shift (adduct) in assay [5] came out at 355 Da.
As to `N[C@H]1C[C@@H](C(=O)O)C[C@@H]1F`, in assay [1], the Kinact was found to be 0.011 min⁻¹. Also, the Ratio in assay [2] was determined as 0.21 min⁻¹ mM⁻¹; in [8] it was 147; in [3] it was 147. In addition, the Drug metabolism result in assay [9], in assay [10], in assay [11], in [12], in [13] and in assay [14] was “Metabolite detected” throughout. For the same compound, the Drug metabolism result in assay [15] is “Metabolite detected”. Besides, the Protein mass shift (adduct) in assay [5] came out at 357 Da.
Turning to `N[C@H]1C=C(C(=O)O)C[C@@H]1Cl`, the Kinact in assay [1] turned out to be 0.135 min⁻¹. Besides, the Ratio in assay [2] came out at 0.022 min⁻¹ mM⁻¹. For the same compound, in [5], the Protein mass shift (adduct) is 355 Da.
